The source of these data is ChEMBL document CHEMBL2434904, “Novel N-methylsulfonamide and retro-N-methylsulfonamide derivatives as 17β-hydroxysteroid dehydrogenase type 2 (17β-HSD2) inhibitors with good ADME-related physicochemical parameters” (Eur J Med Chem, 2013).

Data set [1] is described as follows: Partition coefficient, log P of the compound. The settings on record: octanol/water. In kind it is physicochemical. In short, it runs like this:
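Experimental log P was measured on a SiriusT3 instrument. Calculated log P came from the GALAS method, which predicts from structurally similar molecules with known experimental data.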

A further data set is filed under the species Homo sapiens. In words: Selectivity factor, ratio of IC50 for human placenta 17beta-HSD1 cytosolic fraction to IC50 for human placenta 17beta-HSD2 microsomal fraction. In short, it runs like this:
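Selectivity factor is IC50(17β-HSD1, placental cytosolic, E1/NADH assay) divided by IC50(17β-HSD2, placental microsomal, E2/NAD⁺ assay). Both come from radiolabeled-substrate conversion assays at 37 °C with 500 nM substrate.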

Data set [2] deals with T1, 17-beta-hydroxysteroid dehydrogenase type 2 (Homo sapiens) (UniProt P37059).
T1 sequence (whole entry): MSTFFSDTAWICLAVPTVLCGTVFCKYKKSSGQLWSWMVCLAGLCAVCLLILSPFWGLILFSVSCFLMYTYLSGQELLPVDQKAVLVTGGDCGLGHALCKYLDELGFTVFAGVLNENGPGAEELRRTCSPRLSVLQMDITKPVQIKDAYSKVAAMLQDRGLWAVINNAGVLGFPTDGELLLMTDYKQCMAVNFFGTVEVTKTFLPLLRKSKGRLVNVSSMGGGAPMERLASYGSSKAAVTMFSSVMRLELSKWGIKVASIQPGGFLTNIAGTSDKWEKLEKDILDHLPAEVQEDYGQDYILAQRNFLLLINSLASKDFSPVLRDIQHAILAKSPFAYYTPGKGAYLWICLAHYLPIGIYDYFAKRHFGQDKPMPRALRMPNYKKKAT
The experiment in a line: Inhibition of human placenta 17beta-HSD2 microsomal fraction using unlabeled, [2,4,6,7-3H]-estradiol as substrate at 1 uM after 20 mins by HPLC analysis in presence of NAD+ relative to control. In outline: (§1)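 17β-HSD2 came from the human placental microsomal pellet after fractional centrifugation at 1000, 10,000 and 150,000 g. It was incubated at 37 °C with NAD⁺ and inhibitor in 50 mM phosphate buffer with 20% glycerol, 1 mM EDTA and 1% DMSO final. Unlabeled plus [³H]-E2 (500 nM final) was added, and the reaction was stopped with HgCl₂ after 20 min. After ether extraction, radio-flow detection gave % conversion = E1/(E1+E2). At least three independent experiments were run.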

Data set [3] concerns the target T2, 17-beta-hydroxysteroid dehydrogenase type 2 (Homo sapiens, UniProt P37059).
T2 sequence (P37059 whole entry): T1 sequence (whole entry)
In words: Inhibition of human placenta 17beta-HSD2 microsomal fraction using unlabeled, [2,4,6,7-3H]-estradiol as substrate after 20 mins by HPLC analysis in presence of NAD+. In outline: as §1

In data set [4] the target is T3, 17-beta-hydroxysteroid dehydrogenase type 1 (Homo sapiens, UniProt P14061).
T3 sequence (P14061 whole entry): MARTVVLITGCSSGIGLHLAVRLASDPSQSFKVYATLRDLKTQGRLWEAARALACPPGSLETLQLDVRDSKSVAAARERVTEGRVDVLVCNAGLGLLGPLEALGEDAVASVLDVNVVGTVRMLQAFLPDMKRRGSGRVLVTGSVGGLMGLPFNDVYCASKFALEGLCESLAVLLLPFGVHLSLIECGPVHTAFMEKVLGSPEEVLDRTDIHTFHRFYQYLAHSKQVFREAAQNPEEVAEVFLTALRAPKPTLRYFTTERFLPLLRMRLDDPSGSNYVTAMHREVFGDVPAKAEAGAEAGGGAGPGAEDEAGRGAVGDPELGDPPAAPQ
The experiment in a line: Inhibition of human placenta 17beta-HSD1 cytosolic fraction using unlabeled, [2,4,6,7-3H]-estrone as substrate after 10 mins by HPLC analysis in presence of NADH.

Data set [5] has as its target T4, 17-beta-hydroxysteroid dehydrogenase type 1 (Homo sapiens) (UniProt P14061).
T4 sequence (whole entry): T3 sequence (P14061 whole entry)
In words: Inhibition of human placenta 17beta-HSD1 cytosolic fraction using unlabeled, [2,4,6,7-3H]-estrone as substrate at 1 uM after 10 mins by HPLC analysis in presence of NADH relative to control.

Data set [6] deals with T2, 17-beta-hydroxysteroid dehydrogenase type 2. In words: Inhibition of 17beta-HSD2 (unknown origin).

The structures appear in SMILES notation. Where only a bound is given, the exact number is not on record here.

In data set [1], `CN(c1ccc(-c2cccc(O)c2)cc1)S(=O)(=O)c1cccc(O)c1` showed a logP of 3.72. For the same compound, the Ratio IC50 in the data set listed under Homo sapiens is 6. For the same compound, the inhibition in data set [2] turned out to be 66%; in data set [5] it was 22%. In addition, the IC50 in data set [3] was 511 nM; in data set [4] it was 3280 nM.

For the compound `COc1ccc(-c2cccc(C(=O)N(C)Cc3cccc(OC)c3)c2)cc1`, the inhibition in data set [5] was 3%.

As to `CN(c1cccc(O)c1)S(=O)(=O)c1cccc(-c2cccc(O)c2)c1`, the logP in data set [1] turned out to be 4.34. Further, in the data set filed under Homo sapiens, the Ratio IC50 was 2. The inhibition turned out to be 68% in data set [2] and 42% in data set [5]. In addition, the concentration for half-maximal inhibition (IC50) in data set [3] worked out at 540 nM; in data set [4] it was 1310 nM.

Turning to `COc1cccc(-c2cccc(C(=O)N(C)c3cccc(OC)c3)c2)c1`, the Ratio IC50 in the data set filed under Homo sapiens is over 115. Besides, in data set [4], the IC50 was over 60000 nM.

In turn, `CN1C(=O)C[C@@H](c2ccccc2F)[C@@H]1[C@@H](O)c1cccc(-c2ccccc2)c1` had a 50% inhibitory concentration (IC50) in data set [6] of 420 nM.

As for `CN(c1cccc(-c2cccc(O)c2)c1)S(=O)(=O)c1cccc(O)c1`, in data set [1], the lipophilicity (logP) came to 4.08. Also, the Ratio IC50 in the data set listed under Homo sapiens stood at 3. The inhibition in data set [2] turned out to be 88%; in data set [5] it was 68%. Besides, the 50% inhibitory concentration (IC50) was found to be 159 nM in data set [3] and 427 nM in data set [4].

On to `CN1C(=O)C[C@@H](c2ccccc2F)[C@@H]1[C@@H](O)c1ccc(-c2ccccc2)cc1`, for which the IC50 in data set [6] came to 1020 nM.
